Assay results of several laboratories.
Compare with care: the assays were run in different laboratories.
Target: Serine/threonine-protein kinase Nek2 (NEK2, Homo sapiens, UniProt P51955)
Sequence (P51955 1-445, as in one of the studies): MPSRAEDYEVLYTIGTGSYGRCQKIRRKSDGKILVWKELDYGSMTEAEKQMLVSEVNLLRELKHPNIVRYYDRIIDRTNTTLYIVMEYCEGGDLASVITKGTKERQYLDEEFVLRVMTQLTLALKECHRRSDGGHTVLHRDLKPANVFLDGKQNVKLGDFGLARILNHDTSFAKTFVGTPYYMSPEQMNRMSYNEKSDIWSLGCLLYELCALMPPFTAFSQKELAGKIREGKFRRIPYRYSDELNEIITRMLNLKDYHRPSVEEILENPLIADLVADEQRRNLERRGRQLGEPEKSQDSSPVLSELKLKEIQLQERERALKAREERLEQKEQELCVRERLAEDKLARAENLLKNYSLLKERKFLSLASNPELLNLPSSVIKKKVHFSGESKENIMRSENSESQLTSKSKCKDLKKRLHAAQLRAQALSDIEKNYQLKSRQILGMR

Cn1cncc1[C@](O)(COc1ccc(C#N)cc1-c1ccc(OC(F)(F)F)cc1)c1ccc(C#N)cc1
remaining binding (cell-free assay, competition with immobilised ligand; 1 µM): 100%

C#Cc1n[nH]c2c(-c3cn(C(C)c4ccccn4)c(=O)[nH]c3=O)cc(F)cc12 (stereo not drawn)
inhibition (enzyme activity, inhibitor; 1 µM): -4.6%

N#CC1(c2ccccn2)CCN(Cc2cc(C(=O)O)c(=O)n3ccccc23)CC1
remaining binding (cell-free assay, competition with immobilised ligand; 1 µM): 100%

CC(C)(C)c1cc(C=C(C#N)C#N)cc(Br)c1O
remaining activity (enzyme activity, inhibitor; 0.5 µM): 96%

Cn1cc(-c2cccc(N3CCc4c(sc5c4CC(C)(C)C5)C3=O)c2CO)cc(Nc2ccncn2)c1=O
inhibition (enzyme activity, inhibitor; 1 µM): 4%

Cc1nn(C)cc1-c1nc2c(N3CCN(Cc4ccc(Cl)cc4)CC3)c(Cl)cnc2[nH]1
remaining binding (binding, competition with immobilised ligand; 1 µM): 100%

COc1cc(Nc2ncc(F)c(Nc3ccc4c(n3)NC(=O)C(C)(C)O4)n2)cc(OC)c1OC
inhibition (binding, competition with immobilised ligand; 10 µM): 83%

C#Cc1n[nH]c2c(-c3cn([C@@H](C)c4ccccc4)c(=O)[nH]c3=O)cc(F)cc12
inhibition (enzyme activity, inhibitor; 0.1 µM): 0.5%

Cn1cc(-c2cc(F)cc(N3CCn4c(cc5c4CCCC5)C3=O)c2CO)cc(Nc2ccc(N3CCN(C4COC4)CC3)cn2)c1=O
inhibition (enzyme activity, inhibitor; 0.1 µM): 10%

O=c1[nH]c2ccccc2n1C1CCN(Cc2ccc(-c3[nH]c4cc5ncnc5cc4nc3-c3ccccc3)cc2)CC1
remaining signal (cell-free assay; 0.5 µM): 96.8%

COc1ncccc1-c1cnn2ccc(N3CCN(C(=O)OC(C)C)CC3)nc12
remaining binding (binding, competition with immobilised ligand; 1 µM): 86%

Nc1ncc(-c2nc(N3CCOCC3)nc(N3CCOCC3)n2)c(C(F)F)n1
remaining binding (binding, competition with immobilised ligand; 10 µM): 87%
